ChEMBL document CHEMBL3259728, “Design, synthesis and biological evaluation of some novel substituted quinazolines as antitumor agents” (2014)

What was measured:
Assay type in all cases: functional
[1] = Cytotoxicity against human Hs578T cells after 48 hrs by SRB assay; details: Hs-578T
In short: (§1)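 NCI 60-cell-line panel of human tumour lines from nine cancer types. Continuous 48 h exposure at five 10-fold dilutions from 10^-4 to 10^-8 M, with 5-FU as positive control. SRB protein stain read spectrophotometrically at time zero, untreated control and each concentration. GI50, TGI and LC50 were derived from the [(Ti−Tz)/(C−Tz)]×100 growth relations, and out-of-range values are given as > or < the tested limits.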

[2] = tested on: MDA-MB-435; assay: Cytotoxicity against human MDA-MB-435 cells after 48 hrs by SRB assay; details: MDA-MB-435, 48 h; in short: as §1
[3] = tested on: HCT-116; assay: Growth inhibition of human HCT116 cells assessed as cell growth at 10^-5 M after 48 hrs by SRB assay; details: HCT-116, 48 h, read-out: Activity
[4] = Growth inhibition of human HCC2998 cells assessed as cell growth at 10^-8 M after 48 hrs by SRB assay; details: HCC 2998, 48 h, read-out: Activity
[5] = tested on: SF-268; assay: Growth inhibition of human SF268 cells assessed as cell growth at 10^-8 M after 48 hrs by SRB assay; details: SF-268, 48 h, read-out: Activity
[6] = tested on: 786-0; assay: Growth inhibition of human 786-0 cells assessed as cell growth at 10^-4 M after 48 hrs by SRB assay; details: 786-0, 48 h, read-out: Activity
In short: (§2)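 Five-dose NCI panel protocol. Each dose (10^-4 to 10^-8 M, 10-fold steps) was given as 48 h continuous exposure, and protein was measured by SRB staining. Percentage growth at each level is [(Ti−Tz)/(C−Tz)]×100, where Tz is time-zero absorbance and C is untreated control.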

[7] = tested on: SNB-19; assay: Growth inhibition of human SNB19 cells assessed as cell growth at 10^-4 M after 48 hrs by SRB assay; details: SNB-19, 48 h, read-out: Activity
[8] = tested on: CCRF-CEM; assay: Growth inhibition of human CCRF-CEM cells assessed as cell growth at 10^-5 M after 48 hrs by SRB assay; details: read-out: Activity; in short: as §2
[9] = tested on: A498; assay: Cytotoxicity against human A498 cells after 48 hrs by SRB assay; details: A498, 48 h; in short: as §1
[10] = tested on: SK-MEL-28; assay: Growth inhibition of human SK-MEL-28 cells assessed as cell growth at 10^-6 M after 48 hrs by SRB assay; details: SK-MEL-28, 48 h, read-out: Activity
[11] = Growth inhibition of human UACC62 cells assessed as cell growth at 10^-7 M after 48 hrs by SRB assay; details: UACC-62, 48 h, read-out: Activity
[12] = tested on: MDA-MB-435; assay: Growth inhibition of human MDA-MB-435 cells assessed as cell growth at 10^-5 M after 48 hrs by SRB assay; details: MDA-MB-435, 48 h, read-out: Activity
[13] = Growth inhibition of human UACC257 cells assessed as cell growth at 10^-6 M after 48 hrs by SRB assay; details: UACC-257, 48 h, read-out: Activity
[14] = tested on: KM12; assay: Cytotoxicity against human KM12 cells after 48 hrs by SRB assay; details: KM12, 48 h; in short: as §1
[15] = tested on: ACHN; assay: Growth inhibition of human ACHN cells assessed as cell growth at 10^-6 M after 48 hrs by SRB assay; details: read-out: Activity; in short: as §2
[16] = tested on: COLO 205; assay: Growth inhibition of human COLO205 cells assessed as cell growth at 10^-7 M after 48 hrs by SRB assay; details: COLO 205, 48 h, read-out: Activity; in short: as §2
[17] = tested on: HT-29; assay: Growth inhibition of human HT-29 cells assessed as cell growth at 10^-7 M after 48 hrs by SRB assay; details: HT-29, 48 h, read-out: Activity
[18] = tested on: COLO 205; assay: Growth inhibition of human COLO205 cells assessed as cell growth at 10^-5 M after 48 hrs by SRB assay; details: COLO 205, 48 h, read-out: Activity; in short: as §2
[19] = tested on: K562; assay: Cytotoxicity against human K562 cells after 48 hrs by SRB assay; details: K562, 48 h; in short: as §1
[20] = Growth inhibition of human MOLT4 cells assessed as cell growth at 10^-6 M after 48 hrs by SRB assay; details: MOLT-4, 48 h, read-out: Activity
[21] = tested on: SNB-19; assay: Cytotoxicity against human SNB19 cells after 48 hrs by SRB assay; details: SNB-19, 48 h; in short: as §1
[22] = Growth inhibition of human Hs578T cells assessed as cell growth at 10^-5 M after 48 hrs by SRB assay; details: Hs-578T, read-out: Activity
[23] = tested on: U-251; assay: Growth inhibition of human U251 cells assessed as cell growth at 10^-7 M after 48 hrs by SRB assay; details: U-251, 48 h, read-out: Activity
[24] = tested on: RPMI-8226; assay: Cytotoxicity against human RPMI8226 cells after 48 hrs by SRB assay; details: RPMI-8226, 48 h; in short: as §1
[25] = tested on: SNB-75; assay: Growth inhibition of human SNB75 cells assessed as cell growth at 10^-8 M after 48 hrs by SRB assay; details: SNB-75, 48 h, read-out: Activity
[26] = Cytotoxicity against human EKVX cells after 48 hrs by SRB assay; in short: as §1
[27] = tested on: U-251; assay: Growth inhibition of human U251 cells assessed as cell growth at 10^-6 M after 48 hrs by SRB assay; details: U-251, 48 h, read-out: Activity
[28] = Growth inhibition of human HCC2998 cells assessed as cell growth at 10^-5 M after 48 hrs by SRB assay; details: HCC 2998, 48 h, read-out: Activity
[29] = read-out: LC50 (the source's name)
[30] = read-out: pLC50 (the source's name) (converted)

Cc1ccc(-c2nc3ccc(Cl)cc3c(=O)n2/N=C/c2ccccc2)cc1
GI50 ([1]; read-out: GI50): 2.62 µM
LC50 (concentration giving 50% net cell kill) ([1]; read-out: LC50): > 100 µM
TGI ([1]; read-out: TGI): 17.2 µM
GI50 ([1]; read-out: pGI50 (converted)): 2.63 µM
LC50 (concentration giving 50% net cell kill) ([1]; read-out: pLC50 (converted)): > 100 µM
TGI ([1]; read-out: pTGI (converted)): 17.4 µM
GI50 ([2]; read-out: GI50): > 100 µM
CC50 [2, 29]: > 100 µM
TGI ([2]; read-out: TGI): > 100 µM
GI50 ([2]; read-out: pGI50 (converted)): > 100 µM
CC50 [2, 30]: > 100 µM
TGI ([2]; read-out: pTGI): > 100 µM
growth at 10 µM [3]: 37%
growth at 0.01 µM [4]: 102%
growth at 0.01 µM [5]: 91%
growth at 100 µM [6]: 17%
growth at 100 µM [7]: 10%
growth at 10 µM [8]: 86%
GI50 ([9]; read-out: GI50): 5.91 µM
CC50 [9, 29]: > 100 µM
TGI ([9]; read-out: TGI): > 100 µM
GI50 ([9]; read-out: pGI50 (converted)): 5.89 µM
CC50 [9, 30]: > 100 µM
TGI ([9]; read-out: pTGI): > 100 µM
growth at 1 µM [10]: 93%
growth at 0.1 µM [11]: 88%
growth at 10 µM [12]: 59%
growth at 1 µM [13]: 97%
GI50 ([14]; read-out: GI50): > 100 µM
CC50 [14, 29]: > 100 µM
TGI ([14]; read-out: TGI): > 100 µM
GI50 ([14]; read-out: pGI50 (converted)): > 100 µM
CC50 [14, 30]: > 100 µM
TGI ([14]; read-out: pTGI): > 100 µM
growth at 1 µM [15]: 40%
growth at 0.1 µM [16]: 116%
growth at 0.1 µM [17]: 93%
growth at 10 µM [18]: 47%
GI50 ([19]; read-out: GI50): > 100 µM
LC50 ([19]; read-out: LC50): > 100 µM
TGI ([19]; read-out: TGI): > 100 µM
GI50 ([19]; read-out: pGI50 (converted)): > 100 µM
LC50 ([19]; read-out: pLC50 (converted)): > 100 µM
TGI ([19]; read-out: pTGI): > 100 µM
growth at 1 µM [20]: 99%
GI50 ([21]; read-out: GI50): 5 µM
CC50 [21, 29]: > 100 µM
TGI ([21]; read-out: TGI): > 100 µM
GI50 ([21]; read-out: pGI50 (converted)): 5.01 µM
CC50 [21, 30]: > 100 µM
TGI ([21]; read-out: pTGI): > 100 µM
growth at 10 µM [22]: 3%
growth at 0.1 µM [23]: 99%
GI50 ([24]; read-out: GI50): > 100 µM
CC50 [24, 29]: > 100 µM
TGI ([24]; read-out: TGI): > 100 µM
GI50 ([24]; read-out: pGI50 (converted)): > 100 µM
CC50 [24, 30]: > 100 µM
TGI ([24]; read-out: pTGI): > 100 µM
growth at 0.01 µM [25]: 87%
GI50 ([26]; read-out: GI50): 4.15 µM
CC50 [26, 29]: > 100 µM
TGI ([26]; read-out: TGI): > 100 µM
GI50 ([26]; read-out: pGI50 (converted)): 4.17 µM
CC50 [26, 30]: > 100 µM
TGI ([26]; read-out: pTGI): > 100 µM
growth at 1 µM [27]: 93%
growth at 10 µM [28]: 96%
